Reference: article PMC9474599 (Immunity, 2022)
Entries after “also recorded” stand apart in the source; their conditions may differ. *1 amine or outer side, *2 acyl side, *3 side chain or, on linkers, in order; H or OH if unused. Where a SMILES comes first, the peptide text is derived from it. Bridges are numbered along the chain shown (N, C = ends). Where no end group is shown, it is not given here. [ ]: non-standard residue; d: D form. The star is where a group is joined. X1 = CC(=O)NC(C(=O)OC(C(C)C)C(N[*:1])C(=O)[*:2])C(O)C(C)C; Biotin = O=C1N[C@H]2[C@H](CS[C@H]2CCCCC(=O)*)N1; PhLac = O=C(O)[CH](O)Cc1ccccc1; NMeT = CN[CH](C(=O)O)[CH](C)O; NMeA = CN[CH](C)C(=O)O; NMeDha = C=C(NC)C(=O)O

Key:
Mrgpra2b-GFP [1] = molecular target: T1, Mrgpra2b-GFP (Mus musculus, UniProt Q91WW4); assay: co-IP of biotin-hBD3 with Mrgpra2b-GFP; format: binding; conditions: 10μM biotin-hBD3, 4°C overnight, anti-GFP beads, anti-biotin western blot
T1 sequence (Q91WW4 1-305): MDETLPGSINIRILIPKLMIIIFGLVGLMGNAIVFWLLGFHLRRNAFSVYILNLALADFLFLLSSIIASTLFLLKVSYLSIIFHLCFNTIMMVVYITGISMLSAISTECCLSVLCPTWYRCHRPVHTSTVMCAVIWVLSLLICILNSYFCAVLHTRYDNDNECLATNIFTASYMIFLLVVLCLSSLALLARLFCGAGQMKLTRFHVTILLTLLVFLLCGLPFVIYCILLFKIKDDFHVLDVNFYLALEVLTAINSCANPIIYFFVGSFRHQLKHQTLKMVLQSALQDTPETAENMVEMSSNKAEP

Mrgpra2b = molecular target: T2, Mrgpra2b (Mus musculus, UniProt Q91WW4); assay: FLIPR intracellular Ca2+ mobilization, HEK cells expressing Mrgpra2b; format: cell-based; conditions: for Mrgpra2 receptor activation: FLIPR Ca2+ mobilization, Figure S1E (negative peptides), Figure 1E
T2 sequence (Q91WW4 1-305): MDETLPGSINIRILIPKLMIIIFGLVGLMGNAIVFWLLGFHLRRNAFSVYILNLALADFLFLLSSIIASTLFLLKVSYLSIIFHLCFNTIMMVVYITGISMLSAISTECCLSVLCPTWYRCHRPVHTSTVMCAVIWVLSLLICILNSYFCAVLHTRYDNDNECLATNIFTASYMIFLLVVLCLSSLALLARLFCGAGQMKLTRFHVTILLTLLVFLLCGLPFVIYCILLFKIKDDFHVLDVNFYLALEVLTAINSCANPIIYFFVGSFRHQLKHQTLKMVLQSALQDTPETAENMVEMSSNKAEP

bone marrow neutrophils [2] = assay: Western blot of IL-1β release from neutrophils; format: cell-based, mouse; conditions: for Inhibition of hBD3-mediated IL-1β release: WT neutrophils, inhibitor 10μM added together with LTA, n=3
bone marrow neutrophils [3] = assay: Proteome profiler array of neutrophil cytokines and chemokines; format: cell-based, mouse; conditions: S. aureus LTA 1 μg/mL alone (signal 1), vs control
bone marrow neutrophils [4] = assay: IL-1β and Cxcl2 release from neutrophils; format: cell-based, mouse
In short: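 MACS-purified bone marrow neutrophils were primed with 1 μg/mL S. aureus lipoteichoic acid for 2 h. hBD3 or mBD14 was then added at 10 μM final. After a further 2 h, supernatants were collected and cells lysed in RIPA buffer. IL-1β and Cxcl2 were measured in both fractions by DuoSet ELISA. 5 mM ATP served as positive control.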

neutrophils [5] = assay: Neutrophil elastase release; format: cell-based; conditions: Mrgpra2 dKO mouse neutrophils; hBD3 0-10 μM or 10 μM mBD14, one hour; n=5
In short: (§1)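 Bone marrow neutrophils were MACS-purified from 8-10-week-old C57BL/6J-background mice of both sexes, with >90% purity by flow cytometry. 2×10^5 cells in RPMI were incubated 1 h with 0, 1, 5 or 10 μM hBD3 or 10 μM mBD14, both dissolved in RPMI. Elastase and MPO in the supernatant were quantified by DuoSet sandwich ELISA.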

neutrophils [6] = assay: Neutrophil myeloperoxidase; format: cell-based; conditions: Mrgpra2 dKO mouse neutrophils; hBD3 0-10 μM or 10 μM mBD14, one hour; n=5
In short: as §1

S. aureus = assay: Intradermal S. aureus skin infection, bacterial bioluminescence; format: in vivo, Staphylococcus aureus USA300 LAC::lux in mouse; conditions: 100ng each, co-injected with S. aureus; bioluminescence 24 hours post-infection; n=8-36
Mrgpra2b-GFP [7] = molecular target: T3, Mrgpra2b-GFP (mouse, UniProt Q91WW4 1-305); assay: flow cytometry on cells
T3 sequence (looked up): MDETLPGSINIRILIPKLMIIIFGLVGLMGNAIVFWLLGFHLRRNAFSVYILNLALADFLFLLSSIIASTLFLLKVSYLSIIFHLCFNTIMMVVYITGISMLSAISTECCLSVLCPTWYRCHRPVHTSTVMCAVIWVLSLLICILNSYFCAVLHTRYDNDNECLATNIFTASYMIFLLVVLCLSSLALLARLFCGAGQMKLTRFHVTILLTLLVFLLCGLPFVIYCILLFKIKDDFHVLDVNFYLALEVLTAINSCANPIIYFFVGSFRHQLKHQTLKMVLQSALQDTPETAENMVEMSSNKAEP

MRGPRX3-FLAG (human) = MRGPRX3-FLAG (human) (UniProt Q96LB0)
MRGPRX3-FLAG (human), sequence (Q96LB0 whole entry): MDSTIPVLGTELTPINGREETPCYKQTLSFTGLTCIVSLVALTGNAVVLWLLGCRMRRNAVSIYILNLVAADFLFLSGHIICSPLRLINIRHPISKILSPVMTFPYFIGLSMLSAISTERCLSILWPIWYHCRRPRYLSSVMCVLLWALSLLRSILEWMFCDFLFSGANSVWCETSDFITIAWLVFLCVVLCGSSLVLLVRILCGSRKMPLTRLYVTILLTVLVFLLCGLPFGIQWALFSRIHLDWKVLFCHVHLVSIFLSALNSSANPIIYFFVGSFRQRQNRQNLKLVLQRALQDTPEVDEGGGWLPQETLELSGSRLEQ

[8] = ELISA, LTA 1 μg/mL 2 hours, then 10 μM hBD3 or mBD14 for 2 hours, n=5

With “Biotin-GIINTLQKYYCRVRGGRCAVLSCLPKEEQIGKCSTRGRKCCRRKK (disulfide 11-40, 18-33, 23-41) [biotin-hBD3]” the “Co-precipitation with Mrgpra2b-GFP” value (Mrgpra2b-GFP [1]) was “co-precipitated only with Mrgpra2b-GFP; also recorded: could be co-precipitated”.

“hBD1: Human peptide hBD1 (DHYNCVSSGGQCLYSACPIFTKIQGTCYRGKAKCCK; UniProt P60022 33-68, looked up)” was tested, and the Mrgpra2 receptor activation (Mrgpra2b) was “did not trigger receptor activation”.

In the case of `CC(C)[C@H](NC(=O)c1ccc2ccccc2n1)C(=O)N[C@@H](CC(=O)O)C(=O)COc1c(F)cccc1F` [Q-VD-OPh], the “Inhibition of hBD3-mediated IL-1β release” value (bone marrow neutrophils [2]) is reported as “inhibited; also recorded: effectively reduced IL-1β release from WT neutrophils in response to hBD3”.

“mBD1: mouse peptide mBD1 (DQYKCLQHGGFCLRSSCPSNTKLQGTCKPDKPNCCKS; UniProt P56386 33-69, looked up)” was tested, and the Mrgpra2 receptor activation (Mrgpra2b) was “did not trigger receptor activation”.

For “hBD4: Human peptide, printed as 'hBD1, 2 and 4' (EFELDRICGYGTARCRKKCRSQEYRIGRCPNTYACCLRKWDESLLNRTKP; UniProt Q8WTQ1 23-72, looked up)”, the Mrgpra2 receptor activation (Mrgpra2b) was “did not trigger receptor activation”.

With lipoteichoic acid [LTA] the “Production of pro-IL-1β by LTA” value (bone marrow neutrophils [2]; S. aureus LTA 1 μg/mL, WT and Mrgpra2 dKO neutrophils) was “induced the production of pro-IL-1β in both WT and Mrgpra2 dKO neutrophils”, the “Release of IL-1ra, Ccl3, Ccl4, Cxcl2 and TNFα by LTA alone” value (bone marrow neutrophils [3]) was “triggered the release of more IL-1ra, Ccl3, Ccl4, Cxcl2 and TNFα compared to the control” and the “IL-1β production and release by LTA alone” value (bone marrow neutrophils [4]; S. aureus LTA 1 μg/mL alone (signal 1), Figure 7A, D) was “induced the production of IL-1β, but the cytokine was not released from the cells”. For the same molecule, the “Priming effect of LTA, WT versus Mrgpra2 dKO neutrophils” value (bone marrow neutrophils [4]; S. aureus LTA 1 μg/mL, Figure 7A, C, D) was “did not differ between WT or Mrgpra2 dKO neutrophils”.

With “FLPKTLRKFFCRIRGGRCAVLNCLGKEEQIGRCSNSGRKCCRKKK (disulfide 11-40, 18-33, 23-41) [mBD14]” the “Elastase release, Mrgpra2 dKO neutrophils” value (neutrophils [5]) was “did not respond to hBD3 or mBD14 stimuli”, the EC50 (Mrgpra2b) was 18.7 µM and the Mrgpra2 receptor activation (Mrgpra2b) was “evoked robust receptor activation”. For the same molecule, the “MPO release, Mrgpra2 dKO neutrophils” value (neutrophils [6]) was “did not respond to hBD3 or mBD14 stimuli”, the “Synthesis of IL-1β or Cxcl2, defensin alone” value (bone marrow neutrophils [4]; ELISA, total = secreted + intracellular, defensin alone, no LTA, n=5) was “did not induce the synthesis of IL-1β or Cxcl2” and the “Cxcl2 release, LTA-primed Mrgpra2 dKO neutrophils” value (bone marrow neutrophils [4]; [8]) was “did not respond to hBD3 or mBD14”. For the same molecule, the “Cxcl2 release, LTA-primed WT neutrophils” value (bone marrow neutrophils [4]; [8]) was “released IL-1β and Cxcl2 in response to hBD3 or mBD14 stimuli; also recorded: significant increase in the amount of IL-1β and Cxcl2”, the “IL-1β release, LTA-primed Mrgpra2 dKO neutrophils” value (bone marrow neutrophils [4]; [8]) was “did not respond to hBD3 or mBD14” and the “IL-1β release, LTA-primed WT neutrophils” value (bone marrow neutrophils [4]; [8]) was “released IL-1β and Cxcl2 in response to hBD3 or mBD14 stimuli; also recorded: significant increase in the amount of IL-1β”.

For “hBD2: Human peptide, printed as 'hBD1, 2 and 4' (GIGDPVTCLKSGAICHPVFCPRRYKQIGTCGLPGTKCCKKP; UniProt O15263 24-64, looked up)”, the Mrgpra2 receptor activation (Mrgpra2b) was “did not trigger receptor activation”.

In the case of `C=C1C(=O)NC(C)C(=O)N(C)C(C)C(=O)NC(C(OC(=O)C(NC(C)=O)C(O)C(C)C)C(C)C)C(=O)N(C)C(C(C)OC)C(=O)OC(C)C(NC(C)=O)C(=O)OC(Cc2ccccc2)C(=O)N1C` (stereo not shown) [YM-254890] (Ac-T[PhLac][NMeDha]A[NMeA][X1][NMeT](Me); ester 1-C; configuration not given here), the “Inhibition of hBD3-mediated IL-1β release” value (bone marrow neutrophils [2]) is reported as “inhibited”.

For “mBD2: mouse peptide, printed as 'mBD1, 2, 4' (AVGSLKSIGYEAELDHCHTNGGYCVRAICPPSARRPGSCFPEKNPCCKYMK; UniProt P82020 21-71, looked up)”, the Mrgpra2 receptor activation (Mrgpra2b) was “did not trigger receptor activation”.

“KKINNPVSCLRKGGRCWNRCIGNTRQIGSCGVPFLKCCKRK (disulfide 9-37, 16-30, 20-38) [mBD3]” was tested, and the EC50 (Mrgpra2b) was 42.8 µM.

B1: IL-1β: Recombinant IL-1β, R&D systems 401-ML (protein, UniProt P10749 118-269, looked up)
Interleukin-1 beta: VPIRQLHYRLRDEQQKSLVLSDPYELKALHLNGQNINQQVIFSMSFVQGEPSNDKIPVALGLKGKNLYLSCVMKDGTPTLQLESVDPKQYPKKKMEKRFVFNKIEVKSKVEFESAEFPNWYISTSQAEHKPVFLGNNSGQDIIDFTMESVSS
B1 was tested, and the “Bacterial load / anti-S. aureus rescue, Def cKO mice” value (S. aureus) was “rescued the anti-S. aureus defect of Mrgpra2 dKO and Def cKO mice; also recorded: significantly reduced the bacterial load” and the “Bacterial load / anti-S. aureus rescue, Mrgpra2 dKO mice” value (S. aureus) was “rescued the anti-S. aureus defect of Mrgpra2 dKO and Def cKO mice; also recorded: significantly reduced the bacterial load”.

In the case of Biotin-GIINTLQKYYCRVRGGRCAVLSCLPKEEQIGKCSTRGRKCCRRKK (peptide, UniProt P81534 23-67, looked up, ends and bridges not checked) [N-terminal biotinylated human beta-defensin 3], the Kd (Mrgpra2b-GFP [7]) is reported as 15.9 µM.

B2: Cxcl2: recombinant mouse Cxcl2, R&D (protein, UniProt P10889 28-100, looked up)
C-X-C motif chemokine 2: AVVASELRCQCLKTLPRVDFKNIQSLSVTPPGPHCAQTEVIATLKGGQKVCLDPEAPLVQKIIQKILNKGKAN
With B2 the “Bacterial load / anti-S. aureus rescue, Def cKO mice” value (S. aureus) was “did not rescue Mrgpra2 or Def KO phenotypes; also recorded: did not alter the mutant phenotypes” and the “Bacterial load / anti-S. aureus rescue, Mrgpra2 dKO mice” value (S. aureus) was “did not rescue Mrgpra2 or Def KO phenotypes; also recorded: did not alter the mutant phenotypes”.

For GIINTLQKYYCRVRGGRCAVLSCLPKEEQIGKCSTRGRKCCRRKK (ends and bridges not checked; cysteine pairing not given here) [Human beta-defensin 3], the EC50 of FLIPR intracellular calcium mobilization in HEK cells expressing MRGPRX3 (MRGPRX3-FLAG (human)) was 10.8 µM.
